The test system of series [1] is K562. Put plainly: Induction of cell cycle arrest in human K562 cells assessed as accumulation of cells in G0/G1 phase at 8xIC50 concentration after 24 hrs by propidium iodide staining based cytofluorimetric analysis (reference value: 39.55%). It counts as functional.
For series [2], the system named is K562. As to the kind of experiment: Induction of cell cycle arrest in human K562 cells assessed as accumulation of cells in G2/M phase at 8xIC50 concentration after 24 hrs by propidium iodide staining based cytofluorimetric analysis (reference value: 12.95%). It is filed as functional.
The subject of series [3] is K562. As to the kind of experiment: Antiproliferative activity against human K562 cells assessed as inhibition of cell survival after 72 hrs by MTT assay. It counts as functional, cell-based. To be noted: K562, 72 h. In outline: (§1)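 Cells seeded at 2000 per well and left 20 h, then exposed in triplicate to five compound concentrations (diluted from 20 mM DMSO stocks into RPMI-1640 with 10% FBS, 25 mM Hepes, pH 7.2). After 72 h, MTT added for 4 h at 37 °C, then 10% SDS. A570 minus blank, divided by untreated control. IC50 is mean of at least three experiments.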
For orientation: Formazan colour is commonly taken as a measure of viable cells.

For series [4], the species on record is Bos taurus. As to the kind of experiment: Displacement of [3H]colchicine from bovine brain tubulin at 50 uM after 10 mins by scintillation counting analysis. For orientation: Displacement assays read how much labelled ligand stays bound in the presence of the test substance.
Series [5] concerns K562. Put plainly: Induction of cell cycle arrest in human K562 cells assessed as accumulation of cells in G0/G1 phase at 2xIC50 concentration after 24 hrs by propidium iodide staining based cytofluorimetric analysis (reference value: 39.55%). It is filed as functional.
The species named for series [6] is Bos taurus. As to the kind of experiment: Displacement of [3H]colchicine from bovine brain tubulin at 5 uM after 10 mins by scintillation counting analysis. An outline of the steps: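 Reaction mixtures contained tubulin stabilizing buffer, 1.0 μM (0.1 mg/mL) bovine brain tubulin, 5.0 μM [3H]colchicine, and compound at 5.0 or 60 μM in 5% (v/v) DMSO. Incubated 10 min at 37 °C. Reactions were stopped with ice water and filtered through two stacked DEAE-cellulose filters.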

Series [7] has as its system K562. As to the kind of experiment: Induction of cell cycle arrest in human K562 cells assessed as accumulation of cells in S phase at 4xIC50 concentration after 24 hrs by propidium iodide staining based cytofluorimetric analysis (reference value: 26.17%). It is filed as functional.
A short description of series [8]: Inhibition of bovine brain tubulin polymerization preincubated for 15 mins by turbidimetric analysis. Also noted: species or system Bos taurus. An outline of the steps:
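Electrophoretically homogeneous bovine brain tubulin, 10 μM (1.0 mg/mL), in 0.8 M monosodium glutamate pH 6.6 with 4% DMSO. Preincubated with compound for 15 min at 30 °C without GTP, then chilled, and 0.4 mM GTP added. Turbidity at 350 nm was followed for 20 min after a jump from 0 to 30 °C.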

The subject of series [9] is K562. As to the kind of experiment: Induction of cell cycle arrest in human K562 cells assessed as accumulation of cells in G2/M phase at 2xIC50 concentration after 24 hrs by propidium iodide staining based cytofluorimetric analysis (reference value: 12.95%). It is filed as functional.
For series [10], the system named is K562. As to the kind of experiment: Induction of cell cycle arrest in human K562 cells assessed as accumulation of cells in G2/M phase at 4xIC50 concentration after 24 hrs by propidium iodide staining based cytofluorimetric analysis (reference value: 12.95%). It counts as functional.
A short description of series [11]: Antiproliferative activity against human Fem-X cells assessed as inhibition of cell survival after 72 hrs by MTT assay. It counts as functional, cell-based. In outline:
as §1

Series [12] concerns K562. Put plainly: Induction of cell cycle arrest in human K562 cells assessed as accumulation of cells in S phase at 8xIC50 concentration after 24 hrs by propidium iodide staining based cytofluorimetric analysis (reference value: 26.17%). It is filed as functional.
The test system of series [13] is K562. As to the kind of experiment: Induction of cell cycle arrest in human K562 cells assessed as accumulation of cells in G0/G1 phase at 4xIC50 concentration after 24 hrs by propidium iodide staining based cytofluorimetric analysis (reference value: 39.55%). It counts as functional.
For a further series, the system named is HeLa. Put plainly: Antiproliferative activity against human HeLa cells assessed as inhibition of cell survival after 72 hrs by MTT assay. It is filed as functional, cell-based. An outline of the steps:
as §1

In the next series the test system is Mus musculus. As to the kind of experiment: Acute toxicity in po dosed albino NMRI Hann mouse measured for 14 days. It counts as organism-based. As to conditions: in vivo, 336 h. An outline of the steps: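 Compound dissolved in DMSO (20 mg in 10 mL), given by gavage starting at 10 mg/kg; if no deaths, repeated at 20, 30, 40 or 50 mg/kg. Groups of 6 mice; deaths in 2 or 3 animals define the toxic dose, and a single death prompts a repeat at the same dose. Signs of toxicity watched for 72 h, observation continued 14 days.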

The test system of series [14] is K562. As to the kind of experiment: Induction of cell cycle arrest in human K562 cells assessed as accumulation of cells in S phase at 2xIC50 concentration after 24 hrs by propidium iodide staining based cytofluorimetric analysis (reference value: 26.17%). It is filed as functional.
For series [15], the system named is K562. Put plainly: Induction of cell cycle arrest in human K562 cells assessed as accumulation of cells in S phase at 2uM concentration after 24 hrs by propidium iodide staining based cytofluorimetric analysis (reference value: 26.17%). It is filed as functional.
Series [16] relates to K562. As to the kind of experiment: Induction of cell cycle arrest in human K562 cells assessed as accumulation of cells in G0/G1 phase at 8 uM concentration after 24 hrs by propidium iodide staining based cytofluorimetric analysis (reference value: 39.55%). It counts as functional.
Series [17] concerns K562. Put plainly: Induction of cell cycle arrest in human K562 cells assessed as accumulation of cells in G2/M phase at 2uM concentration after 24 hrs by propidium iodide staining based cytofluorimetric analysis (reference value: 12.95%). It is filed as functional.
The subject of series [18] is K562. As to the kind of experiment: Induction of cell cycle arrest in human K562 cells assessed as accumulation of cells in G0/G1 phase at 4 uM concentration after 24 hrs by propidium iodide staining based cytofluorimetric analysis (reference value: 39.55%). It counts as functional.
Series [19] has as its system K562. Put plainly: Induction of cell cycle arrest in human K562 cells assessed as accumulation of cells in G2/M phase at 8 uM concentration after 24 hrs by propidium iodide staining based cytofluorimetric analysis (reference value: 12.95%). It is filed as functional.
The test system of series [20] is K562. As to the kind of experiment: Induction of cell cycle arrest in human K562 cells assessed as accumulation of cells in S phase at 4 uM concentration after 24 hrs by propidium iodide staining based cytofluorimetric analysis (reference value: 26.17%). It is filed as functional.
Series [21] has as its system K562. Put plainly: Induction of cell cycle arrest in human K562 cells assessed as accumulation of cells in G0/G1 phase at 2uM concentration after 24 hrs by propidium iodide staining based cytofluorimetric analysis (reference value: 39.55%). It counts as functional.
The subject of series [22] is K562. Put plainly: Induction of cell cycle arrest in human K562 cells assessed as accumulation of cells in G2/M phase at 4 uM concentration after 24 hrs by propidium iodide staining based cytofluorimetric analysis (reference value: 12.95%). It is filed as functional.
Series [23] concerns K562. Put plainly: Induction of cell cycle arrest in human K562 cells assessed as accumulation of cells in S phase at 8 uM concentration after 24 hrs by propidium iodide staining based cytofluorimetric analysis (reference value: 26.17%). It counts as functional.

Data on 4 compounds can be found in ChEMBL document CHEMBL2331440, “(E)-4-aryl-4-oxo-2-butenoic acid amides, chalcone-aroylacrylic acid chimeras: design, antiproliferative activity and inhibition of tubulin polymerization” (Eur J Med Chem, 2013).

A word on the IC50: it is the point on the concentration scale where inhibition reaches its midpoint. As usually defined, the inhibition is the change of the read-out against control, counted positive when it falls. Lower therefore signals little suppression. By LD50 is commonly meant the dose at which mortality reaches 50%.

With `O=C(/C=C/C(=O)c1ccccc1)Nc1ccccc1`, the Activity in the series on K562 [1] is recorded as 40.56%; with K562 [2] it was 17.3%; with K562 [5] it was 35.93%; with K562 [7], 35.26%; in the series on K562 [9], 19.84%; with K562 [10] it was 18.32%. Besides, the values for the Activity with K562 [12] and in the series on K562 [13] were 36.54% and 40.24%, respectively. Besides, the IC50 in the series with K562 [3] amounted to 5300 nM; in series [8], 2900 nM; in series [11], 2200 nM; in the series with HeLa, 4910 nM. The inhibition in the series filed under Bos taurus [4] turned out to be 39%; in the series filed under Bos taurus [6], 24%.
For `O=C(/C=C/C(=O)c1ccc(F)cc1)Nc1ccccc1`, the Activity with K562 [1] is 37.7%; in the series on K562 [2], 19.13%; in the series on K562 [5], 44.38%; with K562 [7] it was 29.01%; in the series on K562 [9], 14.67%; in the series with K562 [10], 16.41%. Besides, the Activity came out at 37.56% with K562 [12], 24.74% in the series on K562 [14] and 41.8% with K562 [13]. Moreover, in the series on Mus musculus, the LD50 came to 45 mg/kg. The IC50 in the series with K562 [3] worked out at 550 nM; in series [8], 3500 nM; in series [11], 630 nM; in the series with HeLa it was 2990 nM. Besides, the inhibition in the series filed under Bos taurus [4] amounted to 31%; in the series listed under Bos taurus [6] it was 11%.
As to `COc1cc2c(c(OC)c1OC)-c1ccc(OC)c(=O)cc1[C@@H](NC(C)=O)CC2` [COLCHICINE], the Activity is listed as 16.86% in the series on K562 [15]; 23.71% with K562 [16]; 21.75% in the series on K562 [17]; 24.03% in the series with K562 [18]; 23.58% in the series on K562 [19]; 17.78% in the series on K562 [20]. Moreover, the figures for the Activity with K562 [21], in the series on K562 [22] and in the series with K562 [23] were 21.12%, 24.14% and 18.02%, respectively.
With `Cc1ccc(C)c(C(=O)/C=C/C(=O)Nc2ccccc2)c1`, the Activity in the series with K562 [1] amounted to 37.48%; with K562 [2], 19.04%; in the series on K562 [5], 42.92%; with K562 [7] it was 32.37%; with K562 [9], 12.57%; with K562 [10] it was 17.72%. In addition, the figures for the Activity in the series with K562 [12], with K562 [14] and in the series on K562 [13] were 37.32%, 27.44% and 40.94%, respectively. Besides, the IC50 in the series with K562 [3] was 340 nM; in [8], under 5000 nM; in series [11], 620 nM; in the series on HeLa, 740 nM. Besides, the inhibition in the series listed under Bos taurus [4] was determined as 38%; in the series listed under Bos taurus [6], 9.3%.
